Drawing on ChEMBL document CHEMBL1137737, “Synthesis, antimicrobial and cytotoxic activities of 1,3,4-oxadiazoles, 1,3,4-thiadiazoles and 1,2,4-triazoles” (Eur J Med Chem, 2009), this text covers zone of inhibition and MIC for nine molecules.

Format in all cases: functional
The subject of assay [1] is Staphylococcus aureus. As to the kind of experiment: Antibacterial activity against Staphylococcus aureus NCIM 5021 at 100 ug/disk after 24 hrs by agar disc-diffusion method. Conditions: NCIM 5021, 24 h, read-out: DIZ. Put shortly: (§1)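 Sterile 6 mm filter-paper discs are soaked in compound solution in DMSO and placed on nutrient agar plates already inoculated with each organism. Plates are incubated at 37 °C. The diameter of the growth-inhibition zone is read after 24 h for bacteria and after 48 h for fungi.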
(In agar diffusion tests the substance spreads into inoculated agar from a disc or well.)

For assay [2], the system named is Bacillus subtilis. As to the kind of experiment: Antibacterial activity against Bacillus subtilis NCIM 2063 at 100 ug/disk after 24 hrs by agar disc-diffusion method. To be noted: NCIM 2063, 24 h, read-out: DIZ. Put shortly:
as §1

Assay [3] relates to Klebsiella pneumoniae. As to the kind of experiment: Antibacterial activity against Klebsiella pneumoniae NCIM 2957 at 100 ug/disk after 24 hrs by agar disc-diffusion method. To be noted: NCIM 2957, 24 h, read-out: DIZ. The procedure, abridged:
as §1

Assay [4] deals with Proteus vulgaris. As to the kind of experiment: Antibacterial activity against Proteus vulgaris NCIM 2027 at 100 ug/disk after 24 hrs by agar disc-diffusion method. To be noted: NCIM 2027, 24 h, read-out: DIZ. The procedure, abridged: as §1
For assay [5], the system named is Fusarium solani. Description: Antifungal activity against Fusarium solani NCIM 1330 at 100 ug/disk after 48 hrs by agar disc-diffusion method. To be noted: NCIM 1330, 48 h, read-out: DIZ. Put shortly: as §1
Assay [6] relates to Curvularia lunata. Description: Antifungal activity against Curvularia lunata NCIM 716 at 100 ug/disk after 48 hrs by agar disc-diffusion method. To be noted: NCIM 716, 48 h, read-out: DIZ. The procedure, abridged: as §1
The test system of assay [7] is Aspergillus niger. As to the kind of experiment: Antifungal activity against Aspergillus niger NCIM 596 at 100 ug/disk after 48 hrs by agar disc-diffusion method. To be noted: NCIM 596, 48 h, read-out: DIZ. The procedure, abridged:
as §1

For assay [8], the system named is Staphylococcus aureus. Description: Antibacterial activity against Staphylococcus aureus NCIM 5021 at 200 ug/disk after 24 hrs by agar disc-diffusion method. To be noted: NCIM 5021, 24 h, read-out: DIZ. Put shortly: as §1
Assay [9] has as its system Bacillus subtilis. As to the kind of experiment: Antibacterial activity against Bacillus subtilis NCIM 2063 at 200 ug/disk after 24 hrs by agar disc-diffusion method. To be noted: NCIM 2063, 24 h, read-out: DIZ. The procedure, abridged:
as §1

In assay [10] the test system is Klebsiella pneumoniae. As to the kind of experiment: Antibacterial activity against Klebsiella pneumoniae NCIM 2957 at 200 ug/disk after 24 hrs by agar disc-diffusion method. Conditions: NCIM 2957, 24 h, read-out: DIZ. The procedure, abridged:
as §1

The test system of assay [11] is Proteus vulgaris. Description: Antibacterial activity against Proteus vulgaris NCIM 2027 at 200 ug/disk after 24 hrs by agar disc-diffusion method. To be noted: NCIM 2027, 24 h, read-out: DIZ. The procedure, abridged:
as §1

Assay [12] deals with Fusarium solani. Description: Antifungal activity against Fusarium solani NCIM 1330 at 200 ug/disk after 48 hrs by agar disc-diffusion method. To be noted: NCIM 1330, 48 h, read-out: DIZ. Put shortly:
as §1

In assay [13] the test system is Curvularia lunata. Description: Antifungal activity against Curvularia lunata NCIM 716 at 200 ug/disk after 48 hrs by agar disc-diffusion method. Conditions: NCIM 716, 48 h, read-out: DIZ. Put shortly:
as §1

Assay [14] relates to Aspergillus niger. Description: Antifungal activity against Aspergillus niger NCIM 596 at 200 ug/disk after 48 hrs by agar disc-diffusion method. Conditions: NCIM 596, 48 h, read-out: DIZ. Put shortly: as §1
Assay [15] deals with Staphylococcus aureus. As to the kind of experiment: Antibacterial activity against Staphylococcus aureus NCIM 5021 after 24 hrs by microdilution susceptibility method. Conditions: NCIM 5021, 24 h. The procedure, abridged:
(§2)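 This is a microdilution susceptibility test. Organism suspensions are inoculated into wells holding the dilution series, then incubated at 36 °C for 24 h (bacteria) or 48 h (fungi). MIC is the lowest concentration giving no turbidity, i.e. complete inhibition of visible growth.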
On the technique in general: In broth dilution the organism is exposed to a series of concentrations in liquid medium.

Assay [16] relates to Bacillus subtilis. As to the kind of experiment: Antibacterial activity against Bacillus subtilis NCIM 2063 after 24 hrs by microdilution susceptibility method. Conditions: NCIM 2063, 24 h. Put shortly: as §2
The test system of assay [17] is Fusarium solani. As to the kind of experiment: Antifungal activity against Fusarium solani NCIM 1330 after 48 hrs by microdilution susceptibility method. To be noted: NCIM 1330, 48 h. Put shortly: as §2
Assay [18] deals with Curvularia lunata. As to the kind of experiment: Antifungal activity against Curvularia lunata NCIM 716 after 48 hrs by microdilution susceptibility method. Conditions: NCIM 716, 48 h. The procedure, abridged: as §2
In assay [19] the test system is Aspergillus niger. Description: Antifungal activity against Aspergillus niger NCIM 596 after 48 hrs by microdilution susceptibility method. Conditions: NCIM 596, 48 h. The procedure, abridged:
as §2

The test system of assay [20] is Proteus vulgaris. Description: Antibacterial activity against Proteus vulgaris NCIM 2027 after 24 hrs by microdilution susceptibility method. To be noted: NCIM 2027, 24 h. The procedure, abridged: as §2

The structures appear in SMILES notation. Values after ≈ are worked out from the molar mass of the structure shown.

For `O=S(=O)(Cc1nnc(-c2ccccc2)s1)c1ccccc1`, the zone of inhibition at 100 µg/disc in assay [1] is 19 mm; in [2], 15 mm; in assay [3] it was 16 mm; in assay [4], 18 mm; in [5], 18 mm; in assay [6], 16 mm. In addition, in assay [7], the zone of inhibition at 100 µg/disc worked out at 15 mm. The zone of inhibition at 200 µg/disc in [8] is 21 mm; in assay [9], 17 mm; in assay [10] it was 18 mm; in [11], 20 mm; in [12] it was 22 mm; in [13], 19 mm. Also, in assay [14], the zone of inhibition at 200 µg/disc was 17 mm. Further, the minimum inhibitory concentration (MIC) in [15], in assay [16], in assay [17] and in assay [18] was 400 µg/mL (≈ 1260 µM) throughout.
Turning to `O=S(=O)(Cc1nnc(-c2ccccc2Cl)o1)c1ccc(Cl)cc1`, the zone of inhibition at 100 µg/disc is 15 mm in assay [1]; 16 mm in [2]; 14 mm in [3]; 16 mm in assay [4]; 16 mm in [5]; 17 mm in assay [6]. In addition, the zone of inhibition at 100 µg/disc in assay [7] turned out to be 15 mm. Moreover, the zone of inhibition at 200 µg/disc in [8] came to 18 mm; in assay [9], 17 mm; in assay [10] it was 17 mm; in [11], 19 mm; in assay [12], 19 mm; in assay [13], 19 mm. The zone of inhibition at 200 µg/disc in assay [14] is 16 mm. Besides, the MIC in [15], in assay [16], in assay [17] and in assay [18] was 400 µg/mL (≈ 1080 µM) each time.
Take `Nn1c(CS(=O)(=O)c2ccccc2)nnc1-c1ccccc1`: the zone of inhibition at 100 µg/disc in assay [1] is 16 mm; in assay [2], 14 mm; in assay [3], 15 mm; in [4] it was 16 mm; in [5], 22 mm; in assay [6] it was 20 mm. The zone of inhibition at 100 µg/disc in [7] worked out at 19 mm. For the same molecule, the zone of inhibition at 200 µg/disc in assay [8] was found to be 18 mm; in assay [9], 17 mm; in assay [10], 18 mm; in [11] it was 18 mm; in assay [12] it was 25 mm; in assay [13] it was 24 mm. Moreover, the zone of inhibition at 200 µg/disc in assay [14] turned out to be 22 mm. The MIC in [15], in assay [16], in assay [17] and in [18] was 400 µg/mL (≈ 1270 µM) each time.
In the case of `O=S(=O)(Cc1nnc(-c2ccccc2)s1)c1ccc(Cl)cc1`, the zone of inhibition at 100 µg/disc in assay [1] was found to be 20 mm; in [2] it was 18 mm; in [3] it was 15 mm; in [4] it was 16 mm; in assay [5], 18 mm; in [6], 19 mm. Moreover, the zone of inhibition at 100 µg/disc in assay [7] turned out to be 16 mm. For the same molecule, the zone of inhibition at 200 µg/disc in assay [8] was determined as 23 mm; in assay [9], 23 mm; in assay [10], 17 mm; in [11], 19 mm; in assay [12] it was 21 mm; in assay [13], 21 mm. Further, the zone of inhibition at 200 µg/disc in [14] amounted to 19 mm. Further, the MIC in [15], in [16], in assay [17], in assay [18] and in assay [19] was 400 µg/mL (≈ 1140 µM) throughout.
Take `CC(=O)N1CCN(c2ccc(OCC3COC(Cn4ccnc4)(c4ccc(Cl)cc4Cl)O3)cc2)CC1` (stereo unspecified) [KETOCONAZOLE]: the zone of inhibition at 100 µg/disc in [5] came to 38 mm; in assay [6], 41 mm; in [7], 36 mm. The zone of inhibition at 200 µg/disc in [12] amounted to 42 mm; in [13], 44 mm; in assay [14] it was 39 mm. Also, the values for the MIC in assay [17], in assay [18] and in assay [19] were 12.5 µg/mL (≈ 23.5 µM), 6.25 µg/mL (≈ 11.8 µM) and 6.25 µg/mL (≈ 11.8 µM), respectively.
For `Nn1c(CS(=O)(=O)c2ccccc2)nnc1-c1ccccc1Cl`, the zone of inhibition at 100 µg/disc was found to be 17 mm in assay [1]; 19 mm in assay [2]; 17 mm in assay [3]; 16 mm in assay [4]; 23 mm in [5]; 22 mm in assay [6]. The zone of inhibition at 100 µg/disc in assay [7] was determined as 18 mm. Also, the zone of inhibition at 200 µg/disc was 20 mm in [8]; 22 mm in assay [9]; 20 mm in assay [10]; 18 mm in assay [11]; 25 mm in [12]; 25 mm in [13]. The zone of inhibition at 200 µg/disc in assay [14] amounted to 21 mm. The MIC (usually the smallest concentration in the dilution series that meets the test's criterion for growth inhibition) came to 400 µg/mL (≈ 1150 µM) in assay [15], 200 µg/mL (≈ 573 µM) in [16], 400 µg/mL (≈ 1150 µM) in assay [17] and 200 µg/mL (≈ 573 µM) in assay [18].
Take `Nn1c(CS(=O)(=O)c2ccc(Cl)cc2)nnc1-c1ccccc1`: the zone of inhibition at 100 µg/disc in assay [1] came out at 19 mm; in [2] it was 17 mm; in assay [3], 17 mm; in assay [4] it was 18 mm; in [5], 21 mm; in assay [6] it was 22 mm. The zone of inhibition at 100 µg/disc in [7] was 19 mm. In addition, the zone of inhibition at 200 µg/disc in assay [8] is 23 mm; in assay [9] it was 20 mm; in assay [10] it was 19 mm; in [11], 21 mm; in assay [12] it was 24 mm; in [13] it was 25 mm. Moreover, the zone of inhibition at 200 µg/disc in assay [14] was 22 mm. Moreover, the MIC in [15] was 400 µg/mL (≈ 1150 µM); in assay [16] it was 400 µg/mL (≈ 1150 µM); in assay [20], 400 µg/mL (≈ 1150 µM); in assay [17], 200 µg/mL (≈ 573 µM); in assay [18], 200 µg/mL (≈ 573 µM); in assay [19], 200 µg/mL (≈ 573 µM).
With `O=S(=O)(Cc1nnc(-c2ccccc2Cl)s1)c1ccccc1`, the zone of inhibition at 100 µg/disc in assay [1] was 20 mm; in [2], 15 mm; in assay [3], 17 mm; in assay [4], 16 mm; in assay [5], 19 mm; in assay [6] it was 18 mm. Further, the zone of inhibition at 100 µg/disc in [7] is 15 mm. Besides, the zone of inhibition at 200 µg/disc in assay [8] was determined as 23 mm; in assay [9], 18 mm; in assay [10], 21 mm; in [11], 19 mm; in assay [12], 22 mm; in [13] it was 21 mm. In addition, the zone of inhibition at 200 µg/disc in assay [14] amounted to 18 mm. Besides, the MIC in assay [15], in [16], in assay [17], in assay [18] and in assay [19] was 400 µg/mL (≈ 1140 µM) each time.
For `O=S(=O)(Cc1ccc(Cl)cc1)Cc1nnc(-c2ccccc2)o1`, the zone of inhibition at 100 µg/disc stood at 18 mm in assay [1]; 18 mm in assay [2]; 16 mm in assay [3]; 15 mm in assay [4]; 16 mm in assay [5]; 19 mm in assay [6]. Further, the zone of inhibition at 100 µg/disc in assay [7] worked out at 17 mm. For the same molecule, the zone of inhibition at 200 µg/disc is 20 mm in assay [8]; 19 mm in [9]; 18 mm in assay [10]; 17 mm in [11]; 19 mm in [12]; 22 mm in assay [13]. Further, the zone of inhibition at 200 µg/disc in [14] stood at 21 mm. Further, the MIC in assay [15], in [17] and in [18] was 400 µg/mL (≈ 1150 µM) in each case.
